Results from ChEMBL document CHEMBL4364314, “Design, synthesis and biological evaluation of 6-deoxy O-spiroketal C-arylglucosides as novel renal sodium-dependent glucose cotransporter 2 (SGLT2) inhibitors for the treatment of type 2 diabetes” (Eur J Med Chem, 2019).

Key:
[1] = target: T1, Sodium/glucose cotransporter 2 (Homo sapiens, UniProt P31639); experiment: Inhibition of human full length SGLT2 expressed in NIH3T3 cells measured after 1 hr in presence of [14C]-methyl-alpha -D-glucopyranoside by scintillation counter method; type: cell-based
T1 sequence (P31639 whole entry): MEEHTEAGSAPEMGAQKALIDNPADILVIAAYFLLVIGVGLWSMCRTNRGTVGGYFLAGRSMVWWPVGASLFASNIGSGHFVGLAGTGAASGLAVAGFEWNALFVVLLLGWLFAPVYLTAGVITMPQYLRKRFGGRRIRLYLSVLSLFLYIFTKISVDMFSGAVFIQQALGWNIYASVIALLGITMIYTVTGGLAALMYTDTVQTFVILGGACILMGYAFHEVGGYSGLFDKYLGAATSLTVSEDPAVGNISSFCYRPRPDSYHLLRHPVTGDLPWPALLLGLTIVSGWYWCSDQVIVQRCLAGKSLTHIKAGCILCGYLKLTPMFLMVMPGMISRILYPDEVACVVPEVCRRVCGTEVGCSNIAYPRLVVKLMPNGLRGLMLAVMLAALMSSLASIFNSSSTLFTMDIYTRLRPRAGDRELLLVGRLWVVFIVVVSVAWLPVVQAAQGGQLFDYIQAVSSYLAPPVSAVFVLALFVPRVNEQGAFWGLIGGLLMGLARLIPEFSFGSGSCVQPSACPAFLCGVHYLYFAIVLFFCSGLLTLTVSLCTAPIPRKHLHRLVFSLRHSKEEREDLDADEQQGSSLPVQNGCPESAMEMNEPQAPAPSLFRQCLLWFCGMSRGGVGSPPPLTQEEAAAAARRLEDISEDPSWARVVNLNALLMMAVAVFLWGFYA
Outline: (§1)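 Stable NIH3T3 lines from retroviral transduction of full-length hSGLT1 or hSGLT2 (pBABE-puro, 8 µg/mL polybrene, puromycin 2 µg/mL selection for 2 weeks). Cells plated 2 days ahead, 2 mmol/L sodium butyrate added day 2. Read by scintillation counting. Compound-free buffer served as negative control, sodium-free N-methyl-glucamine buffer as blank.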

[2] = target: T2, Sodium/glucose cotransporter 1 (Homo sapiens, UniProt P13866); experiment: Inhibition of human full length SGLT1 expressed in NIH3T3 cells measured after 1 hr in presence of [14C]-methyl-alpha -D-glucopyranoside by scintillation counter method; type: cell-based; outline: as §1
T2 sequence (P13866 whole entry): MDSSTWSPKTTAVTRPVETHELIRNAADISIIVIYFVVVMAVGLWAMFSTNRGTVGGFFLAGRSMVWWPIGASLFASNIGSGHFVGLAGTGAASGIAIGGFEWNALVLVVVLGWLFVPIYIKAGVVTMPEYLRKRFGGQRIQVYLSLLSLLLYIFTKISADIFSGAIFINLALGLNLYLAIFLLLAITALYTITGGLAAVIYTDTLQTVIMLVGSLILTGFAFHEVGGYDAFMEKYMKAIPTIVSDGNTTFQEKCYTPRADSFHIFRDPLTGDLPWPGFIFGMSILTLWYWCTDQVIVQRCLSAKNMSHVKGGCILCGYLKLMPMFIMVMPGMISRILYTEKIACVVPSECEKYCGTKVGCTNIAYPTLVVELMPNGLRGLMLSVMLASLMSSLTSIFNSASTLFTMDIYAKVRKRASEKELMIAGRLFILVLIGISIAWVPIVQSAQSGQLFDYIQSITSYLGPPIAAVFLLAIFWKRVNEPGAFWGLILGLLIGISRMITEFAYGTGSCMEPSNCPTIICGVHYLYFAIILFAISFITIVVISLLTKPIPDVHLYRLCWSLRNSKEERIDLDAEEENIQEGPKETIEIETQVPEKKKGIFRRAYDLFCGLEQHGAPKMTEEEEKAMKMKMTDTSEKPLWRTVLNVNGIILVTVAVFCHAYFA

Homo sapiens = species on record: Homo sapiens; experiment: Selectivity ratio of IC50 for human full length SGLT1 to IC50 for human full length SGLT2
Outline: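 Ratio of IC50 at hSGLT1 to IC50 at hSGLT2, both from the [14C]methyl-α-D-glucopyranoside uptake assay in stably transfected NIH3T3 cells.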

Rattus norvegicus [3] = experiment: Effect on urine glucose excretion in Sprague-Dawley rat 1 mg/kg, po administered as single dose measured after 24 hrs assessed per 100 grams (reference value: 0.51 +/- 0.40 mg); type: functional
Mus musculus [4] = experiment: Effect on urine glucose excretion in C57BL/6J mouse at 1 mg/kg, po administered as single dose measured after 24 hrs assessed per 100 grams (reference value: 0.84 +/- 0.40 mg ); type: functional
Rattus norvegicus [5] = experiment: Effect on urine glucose concentration in Sprague-Dawley rat at 1 mg/kg, po administered as single dose measured after 24 hrs by glucose oxidase method (reference value: 0.28 +/- 0.16 mmol/L); type: functional
Mus musculus [6] = experiment: Effect on urine glucose concentration in C57BL/6J mouse at 1 mg/kg, po administered as single dose measured after 24 hrs by glucose oxidase method (reference value: 0.74 +/- 0.14 mmol/L); type: functional
Mus musculus [7] = experiment: Effect on urinary volume in C57BL/6J mouse at 1 mg/kg, po administered as single dose measured after 24 hrs (reference value: 1.24 +/- 0.45 mL); type: ADME, organism-based; settings: in vivo
Rattus norvegicus [8] = experiment: Effect on urinary volume in Sprague-Dawley rat at 1 mg/kg, po administered as single dose measured after 24 hrs (reference value: 24.17 +/- 7.11 mL); type: ADME, organism-based; settings: in vivo
[9] = target: T3, Sodium/glucose cotransporter 2 (Homo sapiens) (UniProt P31639); experiment: Binding affinity to human SGLT2 assessed as dissociation half-life
T3 sequence (whole entry): T1 sequence (P31639 whole entry)

| Structure (SMILES) | IC50 [1] | IC50 [2] | Ratio IC50 (Homo sapiens) | also measured |
| --- | --- | --- | --- | --- |
| CCc1ccc(Cc2cc3c(cc2Cl)CO[C@]32O[C@H](C)[C@@H](O)[C@H](O)[C@H]2O)cc1 | – | 0.4 µM | 13 | – |
| CCc1ccc(Cc2ccc3c(c2)[C@]2(OC3)O[C@H](CO)[C@@H](O)[C@H](O)[C@H]2O)cc1.O [TOFOGLIFLOZIN] | – | – | – | Activity (Rattus norvegicus [3]): 73.68 mg; Activity (Mus musculus [4]): 48.85 mg; Activity (Rattus norvegicus [5]): 43.67 mmol/L; Activity (Mus musculus [6]): 56.27 mmol/L; Activity (Mus musculus [7]): 1.3 mL; Activity (Rattus norvegicus [8]): 26.5 mL |
| COc1ccc(Cc2ccc3c(c2)[C@]2(OC3)O[C@H](C)[C@@H](O)[C@H](O)[C@H]2O)cc1 | > 0.1 µM | – | – | – |
| C[C@H]1O[C@]2(OCc3cc(Cl)c(Cc4cc5ccccc5s4)cc32)[C@H](O)[C@@H](O)[C@@H]1O | – | 2 µM | 81 | – |
| C[C@H]1O[C@]2(OCc3ccc(Cc4cc5ccccc5o4)cc32)[C@H](O)[C@@H](O)[C@@H]1O | > 0.1 µM | – | – | – |
| OC[C@H]1O[C@@H](c2ccc(Cl)c(Cc3ccc(O[C@H]4CCOC4)cc3)c2)[C@H](O)[C@@H](O)[C@@H]1O | – | – | – | T1/2 [9]: 1 h |
| CC(C)c1ccc(Cc2ccc3c(c2)[C@]2(OC3)O[C@H](C)[C@@H](O)[C@H](O)[C@H]2O)cc1 | > 0.1 µM | – | – | – |
| CCOc1ccc(Cc2ccc3c(c2)[C@]2(OC3)O[C@H](C)[C@@H](O)[C@H](O)[C@H]2O)cc1 | > 0.1 µM | – | – | – |
| C[C@H]1O[C@]2(OCc3ccc(Cc4ccc(Cl)s4)cc32)[C@H](O)[C@@H](O)[C@@H]1O | > 0.1 µM | – | – | – |
| CCCc1ccc(Cc2ccc3c(c2)[C@]2(OC3)O[C@H](C)[C@@H](O)[C@H](O)[C@H]2O)cc1 | > 0.1 µM | – | – | – |
| CCOc1ccc(Cc2cc([C@@H]3S[C@H](CO)[C@@H](O)[C@H](O)[C@H]3O)c(OC)cc2C)cc1 | – | – | – | T1/2 [9]: 7 h |
| CCc1ccc(Cc2ccc3c(c2)[C@]2(OC3)O[C@H](C)[C@@H](O)[C@H](O)[C@H]2O)cc1 | – | – | 351 | – |
| Cc1ccc(Cc2ccc3c(c2)[C@]2(OC3)O[C@H](C)[C@@H](O)[C@H](O)[C@H]2O)s1 | > 0.1 µM | – | – | – |
| C[C@H]1O[C@]2(OCc3ccc(Cc4ccc(-c5ccccc5)s4)cc32)[C@H](O)[C@@H](O)[C@@H]1O | > 0.1 µM | – | – | – |
| CCc1ccc(Cc2ccc3c(c2)[C@]2(OC3)O[C@H](C)[C@@H](O)[C@H](O)[C@H]2O)s1 | > 0.1 µM | – | – | – |
| C[C@H]1O[C@]2(OCc3cc(Cl)c(Cc4ccc(-c5ccc(F)cc5)s4)cc32)[C@H](O)[C@@H](O)[C@@H]1O | > 0.1 µM | – | – | – |
| C[C@H]1O[C@]2(OCc3ccc(Cc4cc5ccccc5s4)cc32)[C@H](O)[C@@H](O)[C@@H]1O | > 0.1 µM | – | – | – |
| C[C@H]1O[C@]2(OCc3ccc(Cc4ccc(-c5ccc(F)cc5)s4)cc32)[C@H](O)[C@@H](O)[C@@H]1O | > 0.1 µM | – | – | – |
| C[C@H]1O[C@]2(OCc3ccc(Cc4ccc5ccccc5c4)cc32)[C@H](O)[C@@H](O)[C@@H]1O | > 0.1 µM | – | – | – |
| C[C@H]1O[C@]2(OCc3ccc(Cc4ccc(-c5ccccn5)s4)cc32)[C@H](O)[C@@H](O)[C@@H]1O | > 0.1 µM | – | – | – |

More lines, main results first:

| IC50 [1] | IC50 [2] | Ratio IC50 (Homo sapiens) | Structure (SMILES) | also measured |
| --- | --- | --- | --- | --- |
| 0.0424 µM | 6.4 µM | 151 | COC(=O)Cc1ccc(Cc2cc3c(cc2Cl)CO[C@]32O[C@H](C)[C@@H](O)[C@H](O)[C@H]2O)s1 | – |
| 0.0472 µM | 2.2 µM | 47 | C[C@H]1O[C@]2(OCc3cc(Cl)c(Cc4ccc(CO)s4)cc32)[C@H](O)[C@@H](O)[C@@H]1O | – |
| 0.0694 µM | 4.7 µM | 68 | COCCc1ccc(Cc2cc3c(cc2Cl)CO[C@]32O[C@H](C)[C@@H](O)[C@H](O)[C@H]2O)s1 | – |
| > 0.1 µM | – | – | CCCc1ccc(Cc2ccc3c(c2)[C@]2(OC3)O[C@H](C)[C@@H](O)[C@H](O)[C@H]2O)s1 | – |
| > 0.1 µM | – | – | Cc1ccc(Cc2ccc3c(c2)[C@]2(OC3)O[C@H](C)[C@@H](O)[C@H](O)[C@H]2O)cc1 | – |
| 0.0675 µM | 4.8 µM | 71 | CCOCCc1ccc(Cc2cc3c(cc2Cl)CO[C@]32O[C@H](C)[C@@H](O)[C@H](O)[C@H]2O)s1 | – |
| 0.0088 µM | 0.5 µM | 60 | CCOc1ccc(Cc2cc3c(cc2Cl)CO[C@]32O[C@H](C)[C@@H](O)[C@H](O)[C@H]2O)cc1 | – |
| 0.0085 µM | 0.4 µM | 46 | Cc1ccc(Cc2cc3c(cc2Cl)CO[C@]32O[C@H](C)[C@@H](O)[C@H](O)[C@H]2O)s1 | – |
| 0.0513 µM | 3.6 µM | 70 | C[C@H]1O[C@]2(OCc3cc(Cl)c(Cc4ccc(C=O)s4)cc32)[C@H](O)[C@@H](O)[C@@H]1O | – |
| 0.0423 µM | 5 µM | 117 | CCCOCCc1ccc(Cc2cc3c(cc2Cl)CO[C@]32O[C@H](C)[C@@H](O)[C@H](O)[C@H]2O)s1 | – |
| 0.0159 µM | 0.5 µM | 30 | C[C@H]1O[C@]2(OCc3cc(Cl)c(Cc4ccc(Cl)s4)cc32)[C@H](O)[C@@H](O)[C@@H]1O | – |
| 0.0515 µM | 3 µM | 58 | COC(=O)c1ccc(Cc2cc3c(cc2Cl)CO[C@]32O[C@H](C)[C@@H](O)[C@H](O)[C@H]2O)s1 | – |
| 0.0262 µM | – | 988 | CCc1ccc(Cc2cc3c(cc2F)CO[C@]32O[C@H](C)[C@@H](O)[C@H](O)[C@H]2O)s1 | – |
